Many of the other results were omitted from the sample, so hits are more common in it than they were.
HUVEC inhibit: inhibitors of HUVEC proliferation, primary screen, cell-based, 384-well; CellTiter-Glo luminescence, 72 h; stronger effect = lower value; viability, % at 10 µM (by protocol); hit rate 1.1% among 86,000; AID 648, 2007;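 active = viability at or below 30%; inactive = viability above 30%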
HCT116 bCat-KO: primary screen for growth suppressors in beta-catenin knockout HCT116 cells (colon tumor, human) | viability, % at 10 µM | hit rate 1.5% among 140,000 | HCT116 beta-catenin knockout viability, CellTiter-Glo, 60 h; stronger effect = lower value | AID 818, 2007;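 active = viability at or under a set limit, the compound median less 4 SD, cut at about 6% in these data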
Fibroblast inh: antiproliferative effect on LL 47 fibroblasts – human, LL 47 cells, CellTiter-Glo luminescence, primary screen. LL 47 human lung fibroblast viability, ATP luminescence; stronger effect = lower value. viability, % at 10 µM. hit rate 1.1% among 85,000;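 active = viability at or below 50% in the single dose screen; inactive = viability above 50%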;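 note: compound exposure lasted 72 h before the ATP readout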
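material = human LL 47 lung fibroblast cells | dosing = compounds added from tenfold dosing solution, 0.1% DMSO final | timing = overnight cell rest, 72 h compound treatment at 37 °C | measured by = CellTiter-Glo luminescence measuring cellular ATP | evaluation = % viability versus median cells-only luminescence | control set = cell-only wells, no compound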
PTEN del growth: growth suppression of PTEN-null HCT116, primary screen, cell-based, CellTiter-Glo | HCT116 PTEN-null viability, 60 h; stronger effect = lower value | viability, % at 10 µM | hit rate 1.2% among 140,000 | AID 827, 2007;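 active = viability at or below a set limit, 4 SD under the median of all tested compounds, cut at about 3.7% in these data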;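 note: PTEN knockout HCT116 line with beta catenin targeted HCT116 as companion control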
H69AR inhibit: proliferation blockers of H69AR lung cancer cells, primary screen, cell-based, human, 86K library; H69AR lung tumor viability, ATP luminescence, 72 h; stronger effect = lower value; viability, % at 10 µM; hit rate 6% among 85,000;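 active = viability at or below 40%; inactive = viability above 40%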;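 note: multidrug resistant small cell line overexpressing MRP-1 efflux transporter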
Numbers stand for hits; . = inactive; / = not tested or not shown.

SMILES | HUVEC inhibit | HCT116 bCat-KO | Fibroblast inh | PTEN del growth | H69AR inhibit
Cc1ccc(S(=O)(=O)CCC(=O)Nc2nc3c(s2)CCCC3)cc1 | . | . | . | . | 24.2
CN1CC2=Cc3ccccc3OC23Oc2ccccc2C=C3C1 | . | . | . | . | 21
Cc1cc(C)c2nc(SCC#N)cc(C)c2c1 | . | . | . | . | 24
COc1ccccc1NC(=O)c1oc2ccccc2c1NC(=O)c1cc(OC)c(OC)c(OC)c1 | . | / | . | / | 22
CC(=O)Nc1ccc(-c2nnc(SCC(=O)NCc3ccco3)n2C)cc1 | . | . | . | . | .
O=c1c2ccccc2nc(/C=C/c2ccc([N+](=O)[O-])o2)n1CCCO | / | 1.5 | / | 1.3 | /
Cc1[nH]n(-c2ccccc2)c(=O)c1S(=O)(=O)c1ccccc1 | . | . | . | . | .
COc1ccc(CN(C(C)=O)c2cccc(C)c2C)cc1 | . | . | . | . | 18.8
COc1cc(SC)ccc1C(=O)Nc1ccc2c(c1)OCCO2 | . | . | . | . | .
Cn1cc(C(=O)NCCN2CCN(c3cccc(Cl)c3)CC2)c2c3ccccc3n(C)c2c1=O | . | . | . | . | 16
C=CCNCCOc1ccc(C(C)(C)c2ccccc2)cc1 | / | . | / | . | /
COc1cc(OC)c(OC)cc1/C=N/Nc1ncnc2c1[nH]c1ccccc12 | / | 4.2 | / | . | /
Cc1ccc(NS(=O)(=O)c2cccc(C(=O)NCCc3c[nH]c4ccccc34)c2)c(C)c1 | / | . | / | . | /
COc1cc(C(Nc2ccccn2)c2ccc3ccc(C)nc3c2O)cc(OC)c1O (stereo not given) | 14 | 2.9 | 38 | 2.5 | 0.3
Cc1nn(C)c(C(=O)N/N=C/c2cccc3ccccc23)c1Cl | / | . | / | . | /
Cc1cc2nc(SCC(=O)Nc3nonc3C)c3c(c2cc1C)CCCC3 | . | . | . | . | .
CC(C)Cn1c(SCC(=O)NCc2ccc(Cl)cc2)nnc1-c1cccc(S(=O)(=O)N2CCOCC2)c1 | . | . | . | . | .
COc1ccc(NC(=O)CSc2nc(C)c3c(c2C#N)CCCC3)cc1 | . | . | . | . | .
CCOc1cc2c(cc1C(C)(C)C)NC(=O)CS2 | . | . | . | . | 37
Cc1nc(C)c(C(=O)NNS(=O)(=O)c2ccc([N+](=O)[O-])cc2)s1 | / | . | / | . | /
CCOC(=O)c1c(C)[nH]c(C(=O)CN2C(=O)NC(C)(c3ccc(C)cc3)C2=O)c1C (stereo not given) | . | . | . | . | 39
O=C(CSc1nc2c(cnn2-c2ccccc2)c(=O)[nH]1)c1ccc(Cl)cc1 | . | . | . | . | 36
COc1ccc(C2=Nn3c(nnc3-c3ccncc3)SC2)cc1OC | / | . | / | . | /
CCn1c2ccccc2c2nnc(SCCCn3c(=O)[nH]c4ccccc43)nc21 | . | . | . | . | 22.5
CC(NC(=O)C(=O)NN=C1CCCCCCC1)c1ccccc1 (stereo not given) | / | . | / | . | /
SMILES | HUVEC inhibit | HCT116 bCat-KO | Fibroblast inh | PTEN del growth | H69AR inhibit
Brc1ccc(C2=CC(c3cccs3)n3ncnc3N2)cc1 (stereo not given) | . | . | . | . | .
Cn1ccnc1SCC(=O)Nc1ccc2nc(SCC(=O)NC3CC3)sc2c1 | . | . | . | . | 37
CC(C)OCCCNC(=S)Nc1ccc(S(N)(=O)=O)cc1 | / | . | / | . | /
N=c1c2c(-c3ccccc3)c(-c3ccccc3)n(Cc3ccco3)c2ncn1Cc1ccccc1 | 2.1 | 1.1 | 31.8 | 1.9 | 9.9
Cc1ccc(NC(=O)CSc2nnc(-c3ccco3)c(-c3ccco3)n2)cc1 | . | . | . | . | 26
COc1ccc(CN(C(=O)CO/N=C/c2ccccc2)c2ccccc2C(=O)O)cc1 | / | . | / | . | /
CCC(Nc1ccc(OC)cc1)C(=O)N/N=C/c1ccc([N+](=O)[O-])cc1 (stereo not given) | / | . | / | . | /
N/C(=N\c1nc2ccccc2o1)NC(=O)c1ccccc1F | . | . | . | . | .
CCOC(=O)c1ccc(N2C(=O)CC(N(Cc3ccc4c(c3)OCO4)C(=O)Nc3ccccc3)C2=O)cc1 (stereo not given) | . | . | . | . | .
O=C(Nc1cccc(S(=O)(=O)Nc2ccccc2Cl)c1)c1ccc(N2CCCC2)c([N+](=O)[O-])c1 | / | . | / | . | /
CCCCCOc1ccc(Br)cc1/C(C)=N/NC1=NCCN1 | 6.4 | 3.1 | . | . | 2.3
CCOC(=O)N1CCN(S(=O)(=O)c2ccc(C(=O)Nc3nc4ccc(F)cc4s3)cc2)CC1 | . | . | 28.6 | . | 22.6
COc1cc(C(=O)N2CCC(c3nc(-c4cccnc4)no3)CC2)cc(OC)c1OC | . | . | . | . | .
N#Cc1cc2sc3nc4ccccc4n3c2cc1C#N | . | . | . | . | .
Cc1ccc2[nH]c3c(c2c1)CCCC3=O | 27.2 | . | . | . | .
O=C(OCc1cc(Cl)ccc1OC(F)F)c1cc(S(=O)(=O)O)ccc1O | . | . | . | . | .
CCN(CC)S(=O)(=O)c1ccc2oc(C(=O)NCC3COc4ccccc4O3)c(C)c2c1 (stereo not given) | . | . | . | . | 31.8
Cn1c(=O)[nH]c(=O)c2c1nc(Br)n2CCCSc1nc2ccccc2o1 | . | . | . | . | 16
Fc1ccc(Br)cc1C1C=C(c2cccnc2)Nc2ncnn21 (stereo not given) | . | . | . | . | 24.6
CCc1nnc(NC(=O)c2ccc(S(=O)(=O)N3CCCc4ccccc43)cc2)o1 | . | . | . | . | 19.9
CC1(C)CC(=O)C2=C(C1)OC(N)=C(C#N)C21C(=O)N2CCCc3cccc1c32 (stereo not given) | . | . | . | . | .
CCCCCCCCCCCCCCCC[n+]1ccc(C(N)=O)cc1 | / | 1.1 | / | 1.1 | /
CCOC(=O)C(C)Sc1nc(-c2cccs2)ccc1C#N (stereo not given) | . | . | . | . | 4.0
COc1ccccc1/C=N/NC(=O)C(C)Cn1cnc2ccccc21 (stereo not given) | / | . | / | . | /
CC1(C)Cc2c(sc3c2c(=N)n(Cc2ccco2)c(=O)n3CC(=O)Nc2ccc(Cl)cc2)CO1 | . | / | 22 | / | .
SMILES | HUVEC inhibit | HCT116 bCat-KO | Fibroblast inh | PTEN del growth | H69AR inhibit
CCC(C)N(C(=O)CSc1nc(-c2ccccc2)cs1)C1CCS(=O)(=O)C1 (stereo not given) | . | . | . | . | .
O=C1CCC([N+](=O)[O-])C(c2cccc(Cl)c2Cl)N1 (stereo not given) | . | . | . | . | .
O=C(c1ccc(=O)[nH]c1)N(Cc1ccco1)C1(C(=O)NC2CCCC2)CCCCC1 | . | . | . | . | .
O=C(c1cccc(F)c1)N1CCN(C(=O)c2cc(-c3ccc(Cl)cc3Cl)on2)CC1 | . | . | . | . | .
Cn1c(=O)oc2cc(S(=O)(=O)N3CCCc4ccccc43)ccc21 | . | . | . | . | 22.6
O=C(O)CCCCCNc1ccc2nsnc2c1[N+](=O)[O-] | / | . | / | . | /
CCCN1C(=O)SC(CC(=O)Nc2ccccc2C)C1=O (stereo not given) | . | . | . | . | 29.7
CCOC(=O)N1CCN(S(=O)(=O)c2ccc(F)cc2)CC1 | . | . | . | . | .
